By IC50 is commonly meant the point on the concentration scale where inhibition reaches its midpoint.

Experimental findings from ChEMBL document CHEMBL1212906, “Apoptotic effects of polyprenylated benzoylphloroglucinol derivatives from the twigs of Garcinia multiflora” (J Nat Prod, 2010) are described below.

Calls of active or inactive are those of the source. No cut-off for these calls is given here.

The nature of test [1]: Induction of apoptosis in human HeLaC3 cells assessed as yellow fluorescent protein/cyan fluorescent protein emission ratio at 100 uM after 72 hrs by FRET assay. The class given is functional, HeLa C3. Put shortly: (§1)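 Caspase-3 FRET biosensor (CFP–DEVD–YFP) HeLa-C3 cells were grown in MEM with 10% FBS, penicillin and streptomycin at 37 °C in 5% CO2. 7500 cells per well were seeded and given compound after 12–16 h (DMSO stock ≥1000× working concentration). A YFP/CFP ratio ≤3 was scored as apoptosis. Triplicates, three repeats.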

Test [2] in a line: Cytotoxicity against human HeLa cells after 72 hrs by MTT assay. (Tetrazolium assays rely on reduction of a dye to a coloured formazan, in cell work by metabolically active cells.)
Test [3] concerns HeLa C3. The test can be described thus: Induction of apoptosis in human HeLaC3 cells assessed as morphological changes at 100 uM after 24 to 72 hrs. The class given is functional, cell-based. Put shortly:
(§2)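 Compound-treated HeLa-C3 biosensor cells were photographed under a microscope at 24, 48 and 72 h. Paclitaxel 500 nM was the positive control and untreated cells the negative control. Cell shrinkage and detachment from the plate were taken as apoptotic morphology.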

Test [4] can be described thus: Induction of apoptosis in human HeLaC3 cells assessed as yellow fluorescent protein/cyan fluorescent protein emission ratio at 50 uM after 72 hrs by FRET assay. The format is functional, HeLa C3. Put shortly: as §1
A short description of test [5]: Induction of apoptosis in human HeLaC3 cells assessed as yellow fluorescent protein/cyan fluorescent protein emission ratio at 25 uM after 72 hrs by FRET assay. The class given is functional, HeLa C3. The gist of the method: as §1
Test [6] relates to HeLa C3. The test can be described thus: Induction of apoptosis in human HeLaC3 cells assessed as morphological changes at 50 uM after 24 to 72 hrs. The format is functional, cell-based. Put shortly:
as §2

For test [7], the system named is HeLa C3. Kind of test: Induction of apoptosis in human HeLaC3 cells at 25 uM after 72 hrs. The class given is functional, cell-based. The gist of the method:
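Caspase-3 FRET biosensor (CFP–DEVD–YFP) HeLa-C3 cells were grown in MEM with 10% FBS, penicillin and streptomycin at 37 °C in 5% CO2. 7500 cells per well were seeded and given compound after 12–16 h (DMSO stock ≥1000× working concentration). Plates were excited at 440 nm, with emission read at 486 (CFP) and 535 (YFP) nm, for up to 72 h. A YFP/CFP ratio ≤3 was scored as apoptosis. Triplicates, three repeats.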

In test [8] the test system is HeLa C3. Kind of test: Induction of apoptosis in human HeLaC3 cells assessed as morphological changes at 25 uM after 24 to 72 hrs. The format is functional, cell-based. Put shortly: as §2

For the compound `C=C(C)C(O)C[C@H](C[C@@]12C[C@@H](CC=C(C)C)C(C)(C)[C@@](CC=C(C)C)(C(=O)C(C(=O)c3ccc(O)c(O)c3)=C1O)C2=O)C(=C)C` (stereo partly specified) [GARCIMULTIFLORONE E], the Ratio result in test [1] is reported as “<=3”; in test [4], >3; in test [5], >3. The same compound gave a half-maximal inhibitory concentration (IC50) in test [2] of 14.3 µM. For the same compound, the result in test [3] was Active.
`C=C(C)[C@H](CC=C(C)C)C[C@@]12C[C@@H](CC(O)C(C)(C)O)C(C)(C)[C@@](CC=C(C)C)(C(=O)C(C(=O)c3ccc(O)c(O)c3)=C1O)C2=O` (stereo partly specified) [GARCIMULTIFLORONE F]: the Ratio result in test [1] was “<=3”; in test [4], “<=3”; in test [5] it was >3. In test [2], this compound yielded an IC50 of 14.9 µM. The result in test [6] was Active.
As for `CC(C)=CC[C@@H]1C[C@]23C[C@H](CC=C(C)C)C(C)(C)[C@](CC=C(C)C)(C(=O)C(C(=O)c4ccc(O)c(O)c4)=C2OC1(C)C)C3=O` [ISOXANTHOCHYMOL], the result in test [7] and in test [8] was Active. For the same compound, the Ratio in test [1] was >3; in test [4], >3; in test [5], “<=3”.
On to `O=C1c2c(O)cc(O)cc2O[C@H](c2ccc(O)cc2)[C@H]1c1c(O)cc(O)c2c(=O)cc(-c3ccc(O)c(O)c3)oc12` [MORELLOFLAVONE], for which the Ratio in test [1], in test [4] and in test [5] was >3 each time.
Consider `C=C(C)[C@H](CC=C(C)C)C[C@@]12C[C@@H](CC=C(C)C)C(C)(C)[C@@](CCC(C)(C)O)(C(=O)C(C(=O)c3ccc(O)c(O)c3)=C1O)C2=O` [GARCIMULTIFLORONE D], for which the values for the Ratio entry in test [1], in test [4] and in test [5] were “<=3”, “<=3” and >3, respectively. The compound also gave an IC50 in test [2] of 17.5 µM. Further, the outcome in test [6] was Active.
For the compound `C=C(C)[C@H](CC=C(C)C)C[C@@]12C[C@@H](CC=C(C)C)C(C)(C)[C@@](CC=C(C)C)(C(=O)C(C(=O)c3ccc(O)c(O)c3)=C1O)C2=O` [GUTTIFERONE F], the Ratio entry in test [1] is “<=3”; in test [4], “<=3”; in test [5] it was >3. Also, in test [6], the outcome was Active.
Take `C=C(C)[C@H](CC=C(C)C)C[C@@]12C[C@@H](CC=C(C)C)C(C)(C)[C@@](CC(O)C(C)(C)O)(C(=O)C(C(=O)c3ccc(O)c(O)c3)=C1O)C2=O` (stereo partly specified): the Ratio in test [1], in test [4] and in test [5] was >3 each time. This compound also returned an IC50 in test [2] of 23 µM.
